The sample as a whole holds a higher share of hits than the screen did.
T cruzi growth-1: T. cruzi intracellular proliferation inhibitors, primary screen, cell-based, beta-gal Tulahuen parasites, NIH3T3 host, luminescence; T. cruzi beta-gal in NIH3T3, GalScreen luminescence, 90 h; inhibition, % at 8.34 µM; 5.9% of 77,000 active;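 active = mean inhibition above about 93%, with at least 55% of replicates each passing it, limit read from the data, passing the limit was not always enough; inconclusive = only one of those two conditions holds; inactive = neither condition holds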
IDH1 mut inh: inhibitors of IDH1 R132H reductase, primary screen, biochemical, plate reader, single point. Isocitrate dehydrogenase [NADP] cytoplasmic (Homo sapiens), O75874. diaphorase/resazurin fluorescence, 60 min. inhibition, % at 10 µM. 0.18% of 70,000 active. AID 624101, 2012; in the data active = inhibition above about 34%; inconclusive = no clear call, values can overlap the other calls; inactive = below about 11%;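 note: 0% = DMSO and 100% = no enzyme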
KDM4C inh: inhibitors of GASC-1 (KDM4C) histone demethylase, primary screen, biochemical, single concentration HTS; Lysine-specific demethylase 4C (Homo sapiens), Q9H3R0; GST-KDM4C 2-372, H3K9me3 peptide, LANCE TR-FRET; inhibition, % at 12.5 µM; 0.15% of 96,000 active; AID 720574, 2013;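 active = mean replicate inhibition above about 25%, with at least 55% of replicates also reaching it, limit read from the data, passing the limit was not always enough; inconclusive = only one of those two conditions met; inactive = neither condition met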
Target sequence (Q9H3R0 2-372 limits assumed): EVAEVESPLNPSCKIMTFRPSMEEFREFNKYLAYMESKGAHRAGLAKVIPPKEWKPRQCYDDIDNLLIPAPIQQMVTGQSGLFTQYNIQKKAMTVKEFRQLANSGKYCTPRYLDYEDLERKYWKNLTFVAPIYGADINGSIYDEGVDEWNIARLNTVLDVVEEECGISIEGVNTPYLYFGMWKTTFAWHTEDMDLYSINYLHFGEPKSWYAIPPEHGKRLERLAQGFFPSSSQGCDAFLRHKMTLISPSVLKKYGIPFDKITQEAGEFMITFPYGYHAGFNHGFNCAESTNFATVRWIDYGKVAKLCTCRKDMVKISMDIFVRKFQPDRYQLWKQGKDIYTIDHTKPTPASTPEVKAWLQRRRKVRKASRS
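Material: N-terminal GST-fused human GASC-1 (KDM4C) fragment, residues 2-372. Input: 10 nM enzyme. Incubation: enzyme reaction 30 min, then detection 60 min, both room temperature. Doses: one test concentration per compound. Read-out basis: inhibition from TR-FRET ratio decrease. Detection: LANCE TR-FRET, excitation 340 nm, emissions 618 and 671 nm.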
T cruzi growth-2: T. cruzi intracellular proliferation inhibitors, confirmation, cell-based, NIH3T3 host, beta-gal parasite, luminescence, cherry-pick; shares compounds with T cruzi growth-1; T. cruzi beta-gal in NIH3T3, GalScreen luminescence, 90 h; inhibition, % at 8.35 µM; 72% of 5,600 active; AID 651739, 2012;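 active = mean replicate inhibition above about 95% and at least 55% of replicates individually reaching it, limit read from the data; inconclusive = only one of the two criteria is met; inactive = neither criterion is met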
T cruzi growth-3: inhibitors of intracellular T. cruzi replication, confirmation, NIH3T3 host cells, beta-gal parasites, cherry-pick, set 2; shares compounds with T cruzi growth-1; T. cruzi beta-gal in NIH3T3, GalScreen luminescence, 90 h; inhibition, % at 2.09 µM; 21% of 5,600 active; AID 651740, 2012;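 active = mean inhibition above about 95%, with at least 55% of replicates also reaching it, limit read from the data; inconclusive = meets just one of the two conditions; inactive = meets neither condition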;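 note: plate controls were neutral control median for no effect and positive control median for full effect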
NIH3T3 tox: cytotoxicity in mouse NIH/3T3 fibroblasts, confirmation, cytotoxicity control for T. cruzi proliferation inhibitor project, cell-based, cherry-pick, single point; cytotoxicity (signal decrease), % at 8.35 µM; NIH/3T3 viability, CellTiter-Glo ATP luminescence, 90 h; 14% of 5,600 active; shares compounds with T cruzi growth-1;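 active = mean signal decrease across replicates above about 35% based on untreated-well scatter, with enough replicates individually passing, limit read from the data; inconclusive = no rule stated though some were filed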;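 note: 0% = median of neutral control wells and 100% = median of positive control wells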
3T3 cytotox 2: NIH/3T3 fibroblast cytotoxicity, confirmation, cytotoxicity control, cell-based, cherry-pick, single point, set 2; shares compounds with T cruzi growth-1; NIH/3T3 viability, CellTiter-Glo ATP luminescence, 90 h; inhibition, % at 24.9 µM; 56% of 5,600 active;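 active = mean loss of cell viability signal at or above a set limit, and enough replicates individually reaching it; inconclusive = meets only the mean limit or only the replicate share; inactive = meets neither condition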;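 note: 0% = median of neutral control wells and 100% = median of positive control wells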
* hit, by the source's call; ? = inconclusive; . = not tested or not shown; + = active, no number.

SMILES	T cruzi growth-1	IDH1 mut inh	KDM4C inh	T cruzi growth-2	T cruzi growth-3	NIH3T3 tox	3T3 cytotox 2
O=C(Nc1ccccc1F)N1CCCCN2[C@H](CO)[C@H](c3ccc(C4=CCCC4)cc3)[C@@H]2C1	109.9*	.	-1.7	109.3*	62.1	-6.3	12.8
COc1ccccc1NC(=O)C1=C(C)NC(SCC(N)=O)=C(C#N)C1c1ccccc1 (configuration not stated)	.	-0.4	.	.	.	.	.
C[C@H](CO)N1C[C@H](C)[C@H](CN(C)C(=O)Nc2cccc(F)c2)Oc2cc(/C=C/c3ccccc3)ccc2S1(=O)=O	123.6*	1.8	-1.4	104.8*	111.4*	39.3*	36.8*
O=S(=O)(Cc1ccccc1)N1CCCCN2[C@H](C1)[C@@H](c1ccc(C#Cc3ccccc3)cc1)[C@@H]2CO	100.5*	.	-0.6	104.9*	112.1*	27.4	68.3*
Cc1cc(C)nc(NS(=O)(=O)c2ccc(NC(=O)c3ccccc3Cl)cc2)n1	.	0.3	.	.	.	.	.
CCCN1C[C@@H](C)[C@H](OC)CN(C)C(=O)c2cc(NS(=O)(=O)c3ccccc3)ccc2OC[C@@H]1C	-11.7	0.1	3.1	.	.	.	.
C[C@@H]1CCCCO[C@H](CN(C)C(=O)Nc2ccc3c(c2)OCO3)[C@H](C)CN([C@@H](C)CO)C(=O)c2cc(NC(=O)Nc3ccc(F)cc3)ccc2O1	90.5	.	-0.3	.	.	.	.
C[C@@H]1CN([C@@H](C)CO)C(=O)Cc2cc(NS(=O)(=O)c3ccc(F)cc3)ccc2O[C@H]1CN(C)Cc1ccccc1	114.0*	0.8	1.7	111.5*	51.8	32.2	?
CS(=O)(=O)N(CC(=O)Nc1ccccc1C(F)(F)F)c1ccccc1Br	.	0.1	.	.	.	.	.
O=C(NCC1CC1)[C@@H]1[C@@H](CO)[C@@H]2Cn3c(ccc(-c4cccnc4)c3=O)[C@@H]2N1C(=O)NC1CCCC1	?	.	2.6	-1.5	31.9	-5.8	14.9
C[C@@H]1CN([C@H](C)CO)C(=O)c2cc(NC(=O)Cc3ccccc3)ccc2O[C@@H](C)CCCCO[C@H]1CN(C)C(=O)Nc1ccc(F)cc1	66.1	4.7	0.8	.	.	.	.
COc1cccc2cc(C(=O)C3C(=O)C(=O)N(CCN4CCOCC4)C3c3cccc(Br)c3)oc12 (configuration not stated)	.	-0.4	.	.	.	.	.
C/C=C1/[C@H](O[C@@H]2O[C@H](CO)[C@@H](O)[C@H](O)[C@H]2O)OC=C(C(=O)OC)[C@H]1CC(=O)OCC(C)[C@@H]1C[C@H]2OC(=O)C3=CO[C@@H](O[C@@H]4O[C@H](CO)[C@@H](O)[C@H](O)[C@H]4O)/C(=C/C)[C@@H]3CC(=O)OC[C@@H]1[C@H]2C (some centres not stated)	.	0.4	.	.	.	.	.
CO[C@H]1CN(C)C(=O)c2cc(NC(=O)NC3CCCCC3)ccc2OC[C@H](C)N(CCc2ccccc2)C[C@@H]1C	86.0	0.9	2.0	.	.	.	.
COc1ccc(NC(=O)N2CCCCN3[C@H](CO)[C@@H](c4ccc(C5=CCCC5)cc4)[C@H]3C2)cc1	93.0	.	.	.	.	.	.
CN(C)C(=O)c1ccc(-c2ccc([C@H]3[C@@H](CO)N4CCCCN(C(=O)C5CCC5)C[C@H]34)cc2)cc1	113.3*	.	.	96.5*	?	-11.0	11.7
CC(=O)c1c(C)nn(CC(O)COc2ccc(C(=O)c3ccc(Cl)cc3)cc2)c1C (configuration not stated)	.	0.0	.	.	.	.	.
O=C(Nc1ccccc1C(=O)NCc1ccco1)c1ccccc1I	.	-0.5	.	.	.	.	.
CS(=O)(=O)N(CC(=O)Nc1ccc(Cl)c(Cl)c1)c1ccc(I)cc1	.	0.1	.	.	.	.	.
N#C[C@H]1[C@H](c2ccc(C3=CCCCC3)cc2)[C@@H](CO)N1C(=O)c1cccc(F)c1	98.1*	.	-1.3	100.2*	40.4	10.0	44.8*
COc1ccccc1-c1ccc2c(c1)[C@H]1[C@H](CCN1C(=O)C1CCCCC1)[C@@H](CO)N2	-3.2	.	-1.3	.	.	.	.
CCC(Sc1nc(C)cc(C)n1)C(=O)N1c2ccccc2Sc2ccccc21 (configuration not stated)	.	-0.7	.	.	.	.	.
O=C(C[C@H]1CC[C@H]2[C@@H](COC[C@@H](O)CN2CCC(F)(F)F)O1)NCc1ccc(Oc2ccccc2)cc1	107.8*	.	-1.1	85.0	11.0	39.1*	12.1

Source: PubChem BioAssay (Broad Institute)
